The text below walks through data of ChEMBL document CHEMBL1122483, “Synthesis and antihypertensive activity of substituted trans-4-amino-3,4-dihydro-2,2-dimethyl-2H-1-benzopyran-3-ols” (1983).

The subject of test [1] is Rattus norvegicus. Briefly: Maximum fall in systolic blood pressure, intervals from 1 to 6 hours at a dose of 100 mg/kg administered per orally. Format: functional, Artery. The settings on record: route oral. In a few lines:
(§1)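 DOCA/NaCl-treated hypertensive rats, kept at least 2 months after surgery (body weight 300–450 g), selected at systolic pressure of 160 mmHg or more. Compound given orally by dosing needle into the esophagus as a solution or suspension in 1% w/v methylcellulose. Systolic pressure measured by tail-cuff in restrained rats at 33.5 °C, before dosing and at intervals from 1 to 6 h; each reading was the mean of at least six recordings.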

Test [2] relates to Rattus norvegicus. Briefly: Maximum fall in systolic blood pressure, intervals from 1 to 6 hours at a dose of 10 mg/kg administered per orally. Format: functional, Artery. As to conditions: route oral. In short, it runs like this:
as §1

In test [3] the test system is Rattus norvegicus. Briefly: Maximum fall in systolic blood pressure at interval from 1 to 6 hours at a dose of 3 mg/kg when administered perorally in rats. Format: functional, Artery. As to conditions: route oral. In a few lines: as §1
Test [4] deals with Rattus norvegicus. Briefly: Maximum fall in systolic blood pressure at interval from 1 to 6 hours at a dose of 1 mg/kg when administered perorally in rats. Format: functional, Artery. As to conditions: route oral. In short, it runs like this: as §1
The test system of test [5] is Rattus norvegicus. Kind of test: Maximum fall in systolic blood pressure at interval from 1 to 6 hours at a dose of 30 mg/kg when administered perorally in rats. Format: functional, Artery. As to conditions: route oral. In a few lines: as §1
Test [6] deals with Rattus norvegicus. Briefly: Maximum fall in systolic blood pressure at interval from 1 to 6 hours at a dose of 0.3 mg/kg when administered perorally in rats. Format: functional, Artery. As to conditions: route oral. In a few lines:
as §1

Test [7] concerns Rattus norvegicus. Kind of test: Maximum fall in systolic blood pressure at interval from 1 to 6 hours at a dose of 300 mg/kg when administered perorally in rats. Format: functional, Artery. The settings on record: route oral. In a few lines:
as §1

Test [8] is filed under the species Rattus norvegicus. Briefly: Compound was tested at 9.7e-6M for inhibition of spontaneous activity in rat isolated portal vein.

Molecules are shown by their SMILES.

In the case of `CC1(C)Oc2ccc(C(N)=O)cc2[C@@H](N2CCCC2)[C@@H]1O.CS(=O)(=O)O`, in test [1], the “Max fall in blood pressure” value turned out to be 21 mmHg.
On to `CC(=O)Nc1ccc2c(c1)[C@@H](N1CCCCC1)[C@H](O)C(C)(C)O2.CS(=O)(=O)O`, for which the results for the “Max fall in blood pressure” value in test [1] and in test [2] were 14 mmHg and 6 mmHg, respectively.
For the compound `CC1(C)Oc2ccc([N+](=O)[O-])cc2[C@@H](N2C3CCCC2CCC3)[C@@H]1O.CS(=O)(=O)O`, the “Max fall in blood pressure” value in test [2] came out at 20 mmHg.
`CC1(C)Oc2ccc([N+](=O)[O-])cc2[C@@H](N2CCCC2)[C@@H]1O.CS(=O)(=O)O`: the “Max fall in blood pressure” value in test [2] is reported as 98 mmHg; in test [3] it was 79 mmHg; in test [4], 52 mmHg.
Take `C/C(=N\O)c1ccc2c(c1)[C@@H](N1CCCCC1)[C@H](O)C(C)(C)O2.CS(=O)(=O)O`: the “Max fall in blood pressure” value in test [1] is listed as 74 mmHg; in test [5] it was 80 mmHg; in test [2], 17 mmHg.
As to `CC1(C)Oc2ccc([N+](=O)[O-])cc2[C@@H](NC2CC2)[C@@H]1O.CS(=O)(=O)O`, the figures for the “Max fall in blood pressure” value in test [1] and in test [2] were 95 mmHg and 31 mmHg, respectively.
Regarding `COC(=O)c1ccc2c(c1)[C@@H](N1CCCC1)[C@H](O)C(C)(C)O2.CS(=O)(=O)O`, the “Max fall in blood pressure” value in test [5] stood at 65 mmHg; in test [2] it was 58 mmHg; in test [3], 14 mmHg.
As for `CC(C)(C)N[C@@H]1c2cc([N+](=O)[O-])ccc2OC(C)(C)[C@H]1O.CS(=O)(=O)O`, the “Max fall in blood pressure” value in test [1] is recorded as 7 mmHg.
With `CS(=O)(=O)O.Cc1c([N+](=O)[O-])ccc2c1OC(C)(C)[C@@H](O)[C@@H]2N1CCCCC1`, the “Max fall in blood pressure” value in test [1] is on record as 39 mmHg.
Take `CC1(C)Oc2ccc([N+](=O)[O-])cc2[C@@H](N2CCCCC2)[C@@H]1O.CS(=O)(=O)O`: the “Max fall in blood pressure” value is 105 mmHg in test [2], 73 mmHg in test [3] and 28 mmHg in test [4].
In the case of `CC1(C)Oc2ccc(C(=O)O)cc2[C@@H](N2CCCC2)[C@@H]1O`, the “Max fall in blood pressure” value in test [2] is given as 2 mmHg.
Consider `CC1(C)Oc2cc([N+](=O)[O-])ccc2[C@@H](N2CCCC2)[C@@H]1O.CS(=O)(=O)O`, for which the “Max fall in blood pressure” value turned out to be 99 mmHg in test [2], 90 mmHg in test [3] and 44 mmHg in test [4].
On to `CC1(C)Oc2c(ccc3ccccc23)[C@@H](N2CCCC2)[C@@H]1O`, for which the “Max fall in blood pressure” value in test [1] was 4 mmHg.
Turning to `CC1(C)Oc2ccc(C(N)=O)cc2[C@@H](N2CCCCC2)[C@@H]1O.CS(=O)(=O)O`, the “Max fall in blood pressure” value in test [1] is 30 mmHg; in test [2], 9 mmHg.
As to `CN[C@@H]1c2cc([N+](=O)[O-])ccc2OC(C)(C)[C@H]1O.Cl`, the “Max fall in blood pressure” value stood at 43 mmHg in test [1] and 21 mmHg in test [5].
On to `COc1ccc2c(c1)[C@@H](N1CCCC1)[C@H](O)C(C)(C)O2.Cl`, for which the “Max fall in blood pressure” value was determined as 17 mmHg in test [1] and 29 mmHg in test [5].
As for `CC1(C)Oc2ccc(Cl)cc2[C@@H](N2CCCCC2)[C@@H]1O.Cl`, the “Max fall in blood pressure” value in test [1] was 69 mmHg; in test [5], 7 mmHg.
Regarding `CC1(C)Oc2cccc(C#N)c2[C@@H](N2CCCCC2)[C@@H]1O.Cl`, the figures for the “Max fall in blood pressure” value in test [1] and in test [2] were 33 mmHg and 13 mmHg, respectively.
As to `CC1(C)Oc2ccc(C#N)cc2[C@@H](N2CCCCC2)[C@@H]1O.Cl`, the “Max fall in blood pressure” value in test [6] was 29 mmHg; in test [2], 107 mmHg; in test [3], 88 mmHg; in test [4] it was 35 mmHg.
Regarding `CC1(C)Oc2ccc([N+](=O)[O-])cc2[C@@H](N2CCCCCC2)[C@@H]1O.Cl`, the figures for the “Max fall in blood pressure” value in test [1] and in test [2] were 96 mmHg and 17 mmHg, respectively.
As for `CC1(C)Oc2cc([N+](=O)[O-])ccc2[C@@H](N2CCCCC2)[C@@H]1O.Cl`, the “Max fall in blood pressure” value in test [1] amounted to 79 mmHg; in test [2], 48 mmHg; in test [3], 18 mmHg.
Consider `CCN(CC)[C@@H]1c2cc([N+](=O)[O-])ccc2OC(C)(C)[C@H]1O.Cl`, for which the “Max fall in blood pressure” value was 54 mmHg in test [1] and 34 mmHg in test [5].
Take `Cc1ccc2c(c1)[C@@H](N1CCCCC1)[C@H](O)C(C)(C)O2.Cl`: the “Max fall in blood pressure” value is 43 mmHg in test [1], 44 mmHg in test [5] and 34 mmHg in test [2].
For `CC1(C)Oc2ccc([N+](=O)[O-])cc2[C@@H](NCCCO)[C@@H]1O.Cl`, the “Max fall in blood pressure” value in test [1] was determined as 28 mmHg.
As to `CC1(C)Oc2cc(C#N)ccc2[C@@H](N2CCCCC2)[C@@H]1O.Cl`, the entries for the “Max fall in blood pressure” value in test [1] and in test [5] were 33 mmHg and 7 mmHg, respectively.
For `CC1(C)Oc2ccc(F)cc2[C@@H](N2CCCCC2)[C@@H]1O.Cl`, the “Max fall in blood pressure” value in test [1] is reported as 26 mmHg; in test [2] it was 16 mmHg.
Turning to `CC(=O)c1ccc2c(c1)[C@@H](N1CCCCC1)[C@H](O)C(C)(C)O2.Cl`, the “Max fall in blood pressure” value was determined as 127 mmHg in test [1], 65 mmHg in test [5], 51 mmHg in test [2] and 12 mmHg in test [3].
Turning to `CC1CCN([C@@H]2c3cc([N+](=O)[O-])ccc3OC(C)(C)[C@H]2O)CC1.Cl`, in test [2], the “Max fall in blood pressure” value came out at 28 mmHg.
`CC1(C)Oc2c(C#N)cccc2[C@@H](N2CCCCC2)[C@@H]1O.Cl`: the “Max fall in blood pressure” value in test [1] was 33 mmHg; in test [2], 5 mmHg.
For `CC(C)N[C@@H]1c2cc([N+](=O)[O-])ccc2OC(C)(C)[C@H]1O.Cl`, the “Max fall in blood pressure” value in test [1] is 36 mmHg; in test [7] it was 69 mmHg.
In the case of `CC1(C)Oc2ccc([N+](=O)[O-])cc2[C@@H](NCCO)[C@@H]1O.Cl`, in test [1], the “Max fall in blood pressure” value is on record as 27 mmHg.
The Inhibition is the relative decrease from the control value, in per cent. High values mean a response far below the control, low ones a response near the control. Regarding `CC1(C)Oc2ccc(C#N)cc2[C@@H](N2CCCC2)[C@@H]1O.Cl`, the “Max fall in blood pressure” value in test [6] came out at 15 mmHg; in test [3], 117 mmHg; in test [4], 43 mmHg. For the same compound, the Inhibition in test [8] was determined as 32%.
Turning to `CC1(C)Oc2ccccc2[C@@H](N2CCCC2)[C@@H]1O.Cl`, the “Max fall in blood pressure” value was found to be 46 mmHg in test [1] and 10 mmHg in test [5].
On to `CC1(C)Oc2ccc([N+](=O)[O-])cc2[C@@H](N2CCN(c3ccccc3)CC2)[C@@H]1O.Cl`, for which the “Max fall in blood pressure” value in test [2] stood at 10 mmHg.
For the compound `CC1(C)Oc2ccc([N+](=O)[O-])cc2[C@@H](NCC2CC2)[C@@H]1O.Cl`, the “Max fall in blood pressure” value in test [1] came out at 13 mmHg.
With `CC1CCC(C)N1[C@@H]1c2cc([N+](=O)[O-])ccc2OC(C)(C)[C@H]1O.Cl` (stereo not given in full), the “Max fall in blood pressure” value in test [5] was determined as 26 mmHg.
With `CC(O)c1ccc2c(c1)[C@@H](N1CCCCC1)[C@H](O)C(C)(C)O2.Cl` (stereo not given in full), the “Max fall in blood pressure” value is 115 mmHg in test [5] and 20 mmHg in test [2].
As for `CC1(C)Oc2ccc3ccccc3c2[C@@H](N2CCCCC2)[C@@H]1O.Cl`, the “Max fall in blood pressure” value in test [1] is reported as 4 mmHg.
Take `CN(C)[C@@H]1c2cc([N+](=O)[O-])ccc2OC(C)(C)[C@H]1O.Cl`: the “Max fall in blood pressure” value in test [1] is on record as 29 mmHg.
`CC1(C)Oc2ccc([N+](=O)[O-])cc2[C@@H](N)[C@@H]1O.Cl`: the results for the “Max fall in blood pressure” value in test [1] and in test [5] were 45 mmHg and 23 mmHg, respectively.
For the compound `Cc1ccc2c(c1)[C@@H](N1CCCC1)[C@H](O)C(C)(C)O2.Cl`, in test [1], the “Max fall in blood pressure” value was found to be 9 mmHg.
Turning to `CC(=O)c1ccc2c(c1)[C@@H](N1CCCC1)[C@H](O)C(C)(C)O2.Cl`, the “Max fall in blood pressure” value turned out to be 78 mmHg in test [1], 66 mmHg in test [5], 53 mmHg in test [2] and 39 mmHg in test [3].
With `CC1(C)Oc2cccc([N+](=O)[O-])c2[C@@H](N2CCCCC2)[C@@H]1O.Cl`, in test [1], the “Max fall in blood pressure” value was 12 mmHg.
Turning to `CC1(C)Oc2ccc([N+](=O)[O-])cc2[C@@H](N2CCOCC2)[C@@H]1O.Cl`, the results for the “Max fall in blood pressure” value in test [1], in test [5] and in test [2] were 70 mmHg, 55 mmHg and 23 mmHg, respectively.
Turning to `CC1(C)Oc2ccc(N)cc2[C@@H](N2CCCC2)[C@@H]1O.Cl.Cl`, the “Max fall in blood pressure” value in test [1] turned out to be 6 mmHg.
On the same count and under the same terms, in the case of `CC1(C)Oc2ccc([N+](=O)[O-])cc2[C@@H](NCCN2CCCC2)[C@@H]1O.Cl.Cl` it was 23 mmHg.
As for `CC1(C)Oc2ccc([N+](=O)[O-])cc2[C@@H](N2CCCCCCC2)[C@@H]1O.Cl`, the results for the “Max fall in blood pressure” value in test [5], in test [2] and in test [3] were 82 mmHg, 53 mmHg and 34 mmHg, respectively.
As for `NNc1nncc2ccccc12` [HYDRALAZINE], the “Max fall in blood pressure” value in test [2] is on record as 113 mmHg; in test [3], 65 mmHg; in test [4] it was 32 mmHg. For the same compound, in test [8], the Inhibition is 40%.
Turning to `COC(=O)C1=C(C)NC(C)=C(C(=O)OC)C1c1ccccc1[N+](=O)[O-]` [NIFEDIPINE], the “Max fall in blood pressure” value in test [6] turned out to be 20 mmHg; in test [3] it was 51 mmHg; in test [4], 33 mmHg.
